Most compounds without a hit are left out; they make up all but 5.9% or so of the library.
Pyk2 oligo antag: antagonists of Pyk2 self-association, primary screen, Q293 cells, FERM NanoBiT luminescence, HTS | stronger effect = lower value | z-score (the deposit names both 25 µM and 10 µM) | actives 0.83% (n = 99,000) | AID 1347419, 2020;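 active = Z-score of -3 or lower, scaled per plate to the spread of control and sample wells; inactive = z-score above -3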;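 also: negative z-score means lost luminescence so less FERM oligomerization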
Cav32 inh: Cav3.2 calcium influx blockers – cell-based, Fluo-4 calcium fluorescence, FDSS, MLSMR library, primary screen. Voltage-dependent T-type calcium channel subunit alpha-1H (Homo sapiens), O95180. Cav3.2-expressing cells; stronger effect = lower value. B-score at 10 µM. actives 4% (n = 100,000);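 active = single-dose well whose peak fluorescence ratio is a statistical outlier from its plate by either plate-standardised score or position-corrected B-score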
DAT uptake mod: changed hDAT dopamine uptake under cocaine IC80, either direction, primary screen, cocaine antagonist project, cell-based, LLC-PK1 hDAT, [14C]-dopamine uptake, MLSMR | Sodium-dependent dopamine transporter (Homo sapiens), Q01959 | LLC-PK1 hDAT cells, [14C]-dopamine uptake with cocaine IC80; actives deviate in either direction | B-score at 10 µM | actives 1.3% (n = 110,000) | AID 449768, 2010;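 active = Z score or B-score, a plate-position-corrected score, falls beyond the plate's 99.7% confidence bounds, in either direction; inactive = both scores lie inside the 99.7% bounds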;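 also: scored against the spread of the other compound wells on the same plate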
Measles CPE: compounds protecting cells from measles virus cytopathic effect, primary screen, measles RdRp inhibitor project, single point, MLSMR library, absorbance. Measles virus-infected cells, CPE protection. protection (pct of control), % at 4 µM. actives 1.5% (n = 140,000). AID 841, 2007; in the data active = protection mostly above about 24%, no sharp cut-off; inactive = mostly below about 26%
HIV Rev-RRE inh: HIV-1 Rev-RRE binding inhibitors, primary screen, biochemical, FRET, protein-RNA interaction | P05866 | Rev peptide-RRE RNA binding | inhibition, % at 8 µM | actives 0.79% (n = 97,000) | AID 704, 2007;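 active = inhibition above the screen-wide mean plus 3 SD, cut at about 35% in these data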;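 also: 0% = median DMSO wells and 100% = median Neomycin B control wells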
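Probe or stimulus: fluorescein-Rev peptide as binding partner; assay system: Cy5-tagged RRE RNA duplex with fluorescein-tagged Rev peptide; timing: 5 min compound–RNA preincubation, then 15 min with peptide, 25 °C; medium: HEPES pH 7.5 buffer with KCl, MgCl2, NaCl and EDTA; signal: fluorescein-to-Cy5 FRET, 480 nm excitation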
Phagocytosis inh: inhibitors of macrophage phagocytosis, primary screen, imaging, J774A.1 cells, IgG beads. actives 0.07% (n = 110,000). inhibition, % at 5 µM. J774A.1 macrophage IgG-bead phagocytosis;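 active = inhibition above the mean of the plate negative controls plus 5 SD, cut at about 13% in these data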;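 also: phagocytic index as fraction of beads internalized from green versus red external bead signal; plate controls were DMSO negative control for no effect and cytochalasin-D positive control for full effect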
Numbers without * were called inactive; x = no result shown; [ ] = another dose, or the depositor's remark.

SMILES	Pyk2 oligo antag	Cav32 inh	DAT uptake mod	Measles CPE	HIV Rev-RRE inh	Phagocytosis inh
O=C(NC1CCCCC1)C(c1ccccc1)N1CCC2(CC1)OCCO2 (configuration not stated)	0.44	0.7	-1.4	30	x	-2
CCOC(=O)C1=C(C)NC(C)=C(C(=O)OCC)C1c1cc2ccc(C)cc2[nH]c1=O	-0.92	-5.1*	0.51	3	5	-1
O=C(c1cnn2c1NC(c1ccc(Br)cc1)CC2C(F)(F)F)N1CCN(C23CC4CC(CC(C4)C2)C3)CC1 (configuration not stated)	1.5	-0.012	-1.1	5	4	x
COC(=O)c1ccc(Cl)c(NS(=O)(=O)c2ccc3c(c2)OCCO3)c1	0.05	-5.4*	-0.59	-1	1	-1
Cc1ccc(S(=O)(=O)N2CCCCC2)cc1NC(=O)c1ccc2c(=O)n3c(nc2c1)CCCCC3	x	x	x	7	x	x
Cc1ccc(S(=O)(=O)N2CCN(C(=O)CSc3ncc(C(F)(F)F)cc3Cl)CC2)cc1	-0.3	-0.85	1.6	9	5	6
CCN1CCN(c2ccc(NC(=O)c3ccc4c(c3)[nH]c(=O)n4Cc3ccc(F)cc3)cc2)CC1	x	x	x	30	x	6
Cc1cc(C)nc(SCC(=O)N/N=C/c2cccc([N+](=O)[O-])c2)n1	x	x	x	49*	x	-7
COc1cc(OC)cc(C(=O)N[C@H](C(=O)OCC(=O)c2ccc3c(c2)NC(=O)CO3)C(C)C)c1	0.19	-0.041	0.089	32*	1	1
O=C(Nc1ccc(S(=O)(=O)Nc2nccs2)cc1)c1ccc(S(=O)(=O)N2CCOCC2)cc1	x	x	x	67*	x	2
Cc1ccc(-c2nc3ccccc3c(=O)n2CCCN2CCOCC2)cc1	-0.77	0.48	-0.67	16	1	0
CCOC(=O)C1=C(Nc2ccccc2)CC(C)(O)C(C(=O)OCC)C1c1ccc(Cl)cc1 (configuration not stated)	x	x	x	2	x	1
Cc1cc(SCC(=O)N2CCC(c3noc4ccc(F)cc34)CC2)nc2ccccc12	-0.89	-5*	2	5	5	1
CCc1nc2c(cnn2-c2ccc(Cl)cc2)c(=O)n1-c1ccc(OC)cc1	0.86	-0.027	-1.5	56*	6	0
C/C(=C\C(=O)OCCCCCCCCC(=O)O)C[C@@H]1OC[C@H](C[C@@H]2O[C@H]2[C@@H](C)[C@H](C)O)[C@@H](O)[C@H]1O	x	0.49	-0.46	x	x	x
Cn1c(C(=O)O)c(CC(=O)N2CCC(Cc3ccccc3)CC2)c2ccccc21	1.6	x	x	9	x	-3
CC1(C)CC(=O)c2c(-c3cccs3)n[nH]c2C1	-0.58	0.47	-0.19	3	2	x
CN(C)/C=C(\C#N)C(=O)Nc1ccc(F)cc1	-0.05	0.18	-2.2*	22	12	x
C#CCOC(=O)CCCNc1ccc([N+](=O)[O-])cc1[N+](=O)[O-]	0.54	-1.3	-0.26	16	1	-2
CC1(C)Cc2ccccc2-c2nnc(C(F)(F)F)n21	x	x	x	41*	x	-3
Cn1cc(S(=O)(=O)Nc2ccc(Br)cc2F)c(=O)n(C)c1=O	x	0.066	0.76	61*	6	0
Cc1cccc(NC(=O)CN2C(=O)COc3ccc(Cl)cc32)c1C	x	-5.3*	0.16	7	1	0
CCOC(=O)c1[nH]c(C)c(C(=O)NCCCN2CCOCC2)c1C	-0.68	0.32	-5*	13	11	1
CCN(Cc1ccccc1)C(=O)Cn1cnc2c1c(=O)n(C)c(=O)n2C	-0.22	1.1	-0.3	9	3	-3
CC(C)(C)CN1C(N)=NC[C@H]1Cc1ccc(O)cc1	x	0.15	0.89	x	x	x
SMILES	Pyk2 oligo antag	Cav32 inh	DAT uptake mod	Measles CPE	HIV Rev-RRE inh	Phagocytosis inh
COc1ccc(/C=N/NC(=O)c2nn(-c3ccccc3)c(=O)c3c(N)scc23)cc1	-0.72	x	-0.15	51*	-2	1
CCN1CCc2nc(NC(=O)c3ccc4c(c3)OCCO4)sc2C1	0.11	-0.79	0.14	7	36*	x
O=C(/C=C/c1ccccc1[N+](=O)[O-])Nc1cccnc1	x	x	x	9	x	-3
CCOC(=O)c1c(NC(=O)C(F)(OC)C(F)(F)F)sc2c1CCN(C)C2 (configuration not stated)	-0.69	0.0084	0.44	12	56*	x
CN1/C(=C\C(=O)CN2C(=O)NC3(CCCCCC3)C2=O)C(C)(C)c2ccccc21	-1.1	-4.2*	-1.3	14	25	0
Cc1ccnc(N2C(=O)C3C4CC(C(Br)C4Br)C3C2=O)c1 (configuration not stated)	0.04	0.56	-0.81	3	2	x
CCOC(=O)c1sc(NC(=O)/C=C/c2cnn(C)c2C)c(C(=O)OC(C)C)c1C	-1.2	-0.11	-0.65	9	10	0
Cc1cccc(-n2ccnc2SCC(=O)Nc2cc(C)on2)c1	0.59	1.3	-0.11	30*	1	1
Cc1cc(-n2nnc3ccccc32)nc2ccccc12	-0.85	-0.79	-0.43	31*	0	3
CCn1c(=NC(=O)CSC(C)=O)sc2cc(OC)ccc21	x	-6.7*	-1.4	7	2	x
CC1CCCC(NC(=O)COC(=O)Cc2ccsc2)C1C (configuration not stated)	1.5	0.21	0.007	11	-1	-1
NC(=O)[C@H]1CC2(CC(c3cccc(NC(=O)COc4ccc(Cl)cc4)c3)=NO2)CN1C(=O)Cc1ccc([N+](=O)[O-])cc1 (some centres not stated)	x	-0.41	-0.33	x	x	x
COc1ccc(-n2ncc3c(NC(C)C)ncnc32)cc1	-0.71	0.87	1.1	24	-3	6
COc1ccc(Cc2nc(C(=O)NCc3ccccc3OC)cs2)cc1	-1.2	-6.7*	0.45	14	10	x
Cc1ccc2nc(SC(C(=O)c3ccccc3)c3ccccc3)nc(C)c2c1 (configuration not stated)	x	x	x	10	x	-8
CCNc1c2c3c(cccc3n(C)c1=O)C(=O)c1ccccc1-2	x	-9.2*	0.38	7	142*[fluorescence artefact?]	-1
CCOC(=O)c1c(C)[nH]c(C)c1C(=O)COC(=O)/C=C/c1ccc(Cl)cc1	x	x	x	2	x	x
